Measured values: ChEMBL document CHEMBL2311526, “Phthalazinone inhibitors of inosine-5'-monophosphate dehydrogenase from Cryptosporidium parvum” (Bioorg Med Chem Lett, 2013)
Active and inactive are the calls of the source. No cut-off for these calls is given here.

Columns and labels:
[1] = test system: Cryptosporidium parvum; test: Antiparasitic activity against Cryptosporidium parvum infected in IL12 knockout mouse model at 250 mg/kg, po for 7 days; type: functional, organism-based; design: dose 250 mg/kg
Summary of the method: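 IL12 knockout mice were inoculated with 1,000 oocysts and, from 4 h post-infection, dosed by gavage once daily for 7 days at 250 mg/kg in 10% DMSO/corn oil. Controls were vehicle and paromomycin 2000 mg/kg. Oocysts from feces (days 0, 4, 7) were purified on sucrose gradients, stained 20 min with FITC-labelled OW50 antibody, and counted by flow cytometry, with ANOVA.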

[2] = test system: Toxoplasma gondii; test: Selectivity ratio for EC50 for wild type Toxoplasma gondii to EC50 for Cryptosporidium parvum IMPDH expressing Toxoplasma gondii; type: functional
[3] = test system: Toxoplasma gondii; test: Antiparasitic activity against Cryptosporidium parvum IMPDH expressing Toxoplasma gondii assessed as growth inhibition; type: functional, organism-based
[4] = test system: Toxoplasma gondii; test: Antiparasitic activity against wild type Toxoplasma gondii assessed as growth inhibition; type: functional, organism-based
[5] = target: T1, Inosine-5'-monophosphate dehydrogenase (Cryptosporidium parvum, UniProt Q8T6T2); test: Inhibition of recombinant Cryptosporidium parvum IMPDH assessed as production of NADH by fluorescence assay in presence of 0.05% BSA
T1 sequence (Q8T6T2 whole entry): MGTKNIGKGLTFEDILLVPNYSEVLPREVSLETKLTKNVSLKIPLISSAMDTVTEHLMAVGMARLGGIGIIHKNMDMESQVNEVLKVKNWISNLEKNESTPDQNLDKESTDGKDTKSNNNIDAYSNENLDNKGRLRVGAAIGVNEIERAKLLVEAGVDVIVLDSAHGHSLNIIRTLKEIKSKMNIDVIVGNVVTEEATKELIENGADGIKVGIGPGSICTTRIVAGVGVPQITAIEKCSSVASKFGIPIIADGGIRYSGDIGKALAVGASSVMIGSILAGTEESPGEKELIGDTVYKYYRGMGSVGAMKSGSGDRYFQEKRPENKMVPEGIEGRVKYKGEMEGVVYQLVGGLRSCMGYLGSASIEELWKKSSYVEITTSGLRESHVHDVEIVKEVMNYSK
Summary of the method: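 Enzyme inhibition was measured with 0.05% fatty acid free BSA added, to assess non-specific binding.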

[6] = target: T1, Inosine-5'-monophosphate dehydrogenase; test: Inhibition of recombinant Cryptosporidium parvum IMPDH assessed as production of NADH by fluorescence assay
[7] = test system: Liver; test: Half life in mouse liver microsomes; type: ADME, Microsome
[8] = target: T2, Inosine-5'-monophosphate dehydrogenase (Cryptosporidium parvum) (UniProt Q8T6T2); test: Pure noncompetitive inhibition of recombinant Cryptosporidium parvum IMPDH with respect to NAD+
T2 sequence (whole entry): T1 sequence (Q8T6T2 whole entry)

[9] = target: T2, Inosine-5'-monophosphate dehydrogenase (Cryptosporidium parvum); test: Mixed type inhibition of recombinant Cryptosporidium parvum IMPDH with respect to NAD+

Row | Compound | IC50 [5] | IC50 [6] | other results
1 | Cn1nc(CC(=O)Nc2ccc(Cl)c(C(F)(F)F)c2)c2ccccc2c1=O | 25 nM | 13 nM | Activity [1]: inactive; Ratio EC50 [2]: 60; EC50 [3]: 400 nM; EC50 [4]: 23000 nM; t1/2 [7]: 1.32 h; Kii [8]: 3.4 nM; Kis [8]: 3.4 nM
2 | Cn1nc(CC(=O)Nc2ccc(F)c(C(F)(F)F)c2)c2ccccc2c1=O | 150 nM | 150 nM | 
3 | COc1ccc(NC(=O)Cc2nn(C)c(=O)c3ccccc23)cc1 | 930 nM | 1000 nM | Kii [9]: 7 µM; Kis [9]: 1.8 µM
4 | Cn1nc(CC(=O)Nc2ccc(F)cc2)c2ccccc2c1=O |  | > 5000 nM | 
5 | Cc1cc2cc(NC(=O)Cc3nn(C)c(=O)c4ccccc34)ccc2o1 | 72 nM | 64 nM | 
6 | Cn1nc(CC(=O)Nc2ccc(Br)cc2)c2ccccc2c1=O | 130 nM | 130 nM | 
7 | COc1cc(NC(=O)Cc2nn(C)c(=O)c3ccccc23)ccc1Cl | 40 nM | 33 nM | 
8 | COc1cccc(NC(=O)Cc2nn(C)c(=O)c3ccccc23)c1 |  | > 5000 nM | 
9 | O=C(Cc1n[nH]c(=O)c2ccccc12)Nc1ccc(Br)c(C(F)(F)F)c1 | 130 nM | 32 nM | 
10 | Cn1nc(CC(=O)Nc2ccc(C#N)c(C(F)(F)F)c2)c2ccccc2c1=O | 52 nM | 54 nM | 
11 | Cn1nc(CC(=O)Nc2ccc3c(c2)oc2ccccc23)c2ccccc2c1=O |  | > 5000 nM | 
12 | CC(C)c1ccc(NC(=O)Cc2nn(C)c(=O)c3ccccc23)cc1 |  | > 5000 nM | 
13 | O=C(Cc1n[nH]c(=O)c2ccccc12)Nc1ccc(Cl)c(C(F)(F)F)c1 | 61 nM | 40 nM | 
14 | Cn1nc(CC(=O)Nc2ccc(Cl)cc2)c2ccccc2c1=O | 280 nM | 230 nM | 
15 | Cn1nc(CC(=O)Nc2ccc(C#N)cc2)c2ccccc2c1=O | 940 nM | 950 nM | 
16 | Cn1nc(CC(=O)Nc2ccc(C#N)c(Cl)c2)c2ccccc2c1=O | 470 nM | 290 nM | 
17 | Cc1ccc(NC(=O)Cc2nn(C)c(=O)c3ccccc23)cc1 |  | > 5000 nM | 
18 | Cn1nc(CC(=O)Nc2cccc(Cl)c2)c2ccccc2c1=O |  | > 5000 nM | 
19 | Cc1cc(NC(=O)Cc2nn(C)c(=O)c3ccccc23)ccc1Cl | 96 nM | 79 nM | 
20 | Cn1nc(CC(=O)Nc2ccc(S(C)(=O)=O)cc2)c2ccccc2c1=O |  | > 5000 nM | 
21 | Cn1nc(CC(=O)Nc2ccc(N)c(C(F)(F)F)c2)c2ccccc2c1=O |  | > 5000 nM | 
22 | CCn1c2ccccc2c2cc(NC(=O)Cc3nn(C)c(=O)c4ccccc34)ccc21 |  | > 5000 nM | 
23 | CCOc1ccc(NC(=O)Cc2nn(C)c(=O)c3ccccc23)cc1 |  | > 5000 nM | 
24 | Cn1nc(CC(=O)Nc2ccc(Br)cc2F)c2ccccc2c1=O | 1700 nM | 1100 nM | 
25 | Cn1nc(CC(=O)Nc2ccc3oc4ccccc4c3c2)c2ccccc2c1=O | 30 nM |  | Ratio EC50 [2]: 7; EC50 [3]: 400 nM; EC50 [4]: 3000 nM
26 | Cn1nc(CC(=O)Nc2ccc3ccccc3c2)c2ccccc2c1=O | 140 nM | 63 nM | 

Row | Compound | IC50 [5] | IC50 [6] | other results
27 | Cn1nc(CC(=O)Nc2ccc(Br)c(Cl)c2)c2ccccc2c1=O | 75 nM | 30 nM | 
28 | COc1ccc(CNC(=O)Cc2nn(C)c(=O)c3ccccc23)cc1 |  | > 5000 nM | 
29 | Cn1nc(CC(=O)NN)c2ccccc2c1=O |  | > 5000 nM | 
30 | Cn1nc(CC(=O)Nc2ccc(Br)cc2C(F)(F)F)c2ccccc2c1=O |  | > 5000 nM | 
31 | Cn1nc(CC(=O)Nc2ccc(Br)cc2Br)c2ccccc2c1=O |  | > 5000 nM | 
32 | COc1ccccc1NC(=O)Cc1nn(C)c(=O)c2ccccc12 |  | > 5000 nM | 
33 | Cn1nc(CC(=O)Nc2cc(Cl)cc(Cl)c2)c2ccccc2c1=O |  | > 5000 nM | 
34 | Cn1nc(CC(=O)Nc2ccc(OC(F)(F)F)cc2)c2ccccc2c1=O |  | > 5000 nM | 
35 | Cn1nc(CC(=O)Nc2ccc3[nH]c4ccccc4c3c2)c2ccccc2c1=O |  | > 5000 nM | 
36 | Cn1nc(CC(=O)Nc2cc(Cl)c(Cl)c(Cl)c2)c2ccccc2c1=O |  | > 5000 nM | 
37 | Cc1cc(NC(=O)Cc2nn(C)c(=O)c3ccccc23)ccc1Br | 140 nM | 70 nM | 
38 | Cc1cc(NC(=O)Cc2nn(C)c(=O)c3ccccc23)ccc1C#N | 460 nM | 400 nM | 
39 | Cn1nc(CC(=O)Nc2ccc(Cl)cc2C(F)(F)F)c2ccccc2c1=O |  | > 5000 nM | 
40 | Cn1nc(CC(=O)Nc2ccc(Cl)c(F)c2)c2ccccc2c1=O | 240 nM | 200 nM | 
41 | Cn1nc(CC(=O)NC(C)(C)C)c2ccccc2c1=O |  | > 5000 nM | 
42 | Cn1nc(CC(=O)Nc2ccc3ocnc3c2)c2ccccc2c1=O |  | > 5000 nM | 
43 | Cn1nc(CC(=O)Nc2cccc(C(F)(F)F)c2)c2ccccc2c1=O |  | > 5000 nM | 
44 | COc1ccc(NC(=O)Cc2nn(C)c(=O)c3ccccc23)cc1C(F)(F)F |  | > 5000 nM | 
45 | Cn1nc(CC(=O)Nc2ccc(Br)c(C(F)(F)F)c2)c2ccccc2c1=O | 48 nM | 24 nM | Ratio EC50 [2]: 14; EC50 [3]: 300 nM; EC50 [4]: 4000 nM
46 | Cn1nc(CC(=O)Nc2cc(F)c(F)c(F)c2)c2ccccc2c1=O |  | > 5000 nM | 
47 | Cn1nc(CC(=O)Nc2ccc(C(F)(F)F)cc2)c2ccccc2c1=O |  | > 5000 nM | 
48 | Cn1nc(CC(=O)Nc2ccc3oc4c(c3c2)CCCC4)c2ccccc2c1=O | 150 nM | 20 nM | Ratio EC50 [2]: 2; EC50 [3]: 500 nM; EC50 [4]: 1000 nM
49 | Cn1nc(CC(=O)Nc2ccc(Cl)c(Cl)c2)c2ccccc2c1=O | 95 nM | 55 nM | 
50 | Cn1nc(CC(=O)Nc2ccc3occc3c2)c2ccccc2c1=O | 85 nM | 93 nM | 
51 | Cn1nc(CC(=O)Nc2ccc(Cl)cc2Cl)c2ccccc2c1=O |  | > 5000 nM | 
52 | Cn1nc(CC(=O)Nc2ccc(C#N)c(C#N)c2)c2ccccc2c1=O | > 2500 nM | > 2500 nM | 
